Source: PubChem BioAssay
MrgX1 ag: activates human MrgX1 receptor signaling. Q96LB2. MrgX1-HEK293 cells, Fluo-4 calcium fluorescence, agonist mode; stronger effect = higher value. B-score at 10 µM. 310,000 compounds, 0.44% hits. AID 588627;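 active = calcium response B-score plate-corrected fluorescence ratio at least 3 library SD, with starting fluorescence B-score inside 5 SD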
Target sequence (Q96LB2 whole entry, looked up): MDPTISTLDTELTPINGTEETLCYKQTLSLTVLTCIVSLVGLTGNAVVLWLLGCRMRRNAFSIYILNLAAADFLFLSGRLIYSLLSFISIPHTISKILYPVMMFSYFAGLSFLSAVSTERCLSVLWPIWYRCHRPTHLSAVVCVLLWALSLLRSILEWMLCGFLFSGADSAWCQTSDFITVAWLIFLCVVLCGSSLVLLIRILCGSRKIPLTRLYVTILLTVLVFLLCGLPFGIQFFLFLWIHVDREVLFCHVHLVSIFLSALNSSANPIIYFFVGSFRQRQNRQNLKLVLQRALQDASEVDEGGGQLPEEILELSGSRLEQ
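Test system: Stable human MrgX1 HEK293 cell line | Schedule: Overnight plating before 1 h dye loading | Read-out basis: Baseline-normalised fluorescence change ratio, B-scored | Detection: Kinetic calcium dye fluorescence, Fluo-4 NW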
MrgX1 antagonist: blocks BAM8-22 activation of human MrgX1 receptor; 310,000 compounds, 1.3% hits; MRGX1-HEK293 calcium flux, Fluo-4, BAM8-22 antagonism; stronger effect = lower value; Q96LB2; B-score at 10 µM;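 active = calcium-response B-score plate-corrected more than 3 library SD below zero, starting fluorescence within 5 deviations, no agonist response on first addition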;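 also: peak minus trough fluorescence over baseline after final BAM8-22 challenge near maximal dose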
MrgX1 allo act: allosterically activates human MrgX1 receptor signaling; Q96LB2; MrgX1-HEK293, Fluo-4 calcium flux, FDSS; stronger effect = higher value; B-score at 10 µM; 310,000 compounds, 0.63% hits; AID 588675;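 active = plate-corrected calcium response at least 3 library SD above typical, normal starting fluorescence, not activating the receptor alone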;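 also: compound read alongside a low EC10 to EC30 dose of BAM8-22 agonist; peak minus trough fluorescence over baseline measured at the second addition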
RGS4 act: potentiators or activators of RGS4. HEK293 M3R/inducible RGS4, carbachol calcium flux Fluo4; stronger effect = lower value. B-score at 10 µM. 310,000 compounds, 0.92% hits;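 active = B-score of the integrated calcium signal more than 4 SD below the library mean, with starting fluorescence not abnormally high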;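 also: negative B-score means reduced calcium response which marks RGS4 activation or potentiation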
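Test system: HEK293 cells with stable M3R and inducible RGS4; also added: carbachol at ECmax as muscarinic agonist stimulus; schedule: dye loading 30 min 37 °C, buffer rest 30 min RT; technique: kinetic calcium fluorescence imaging with Fluo4-AM dye, 2 µM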
RGS4 block: inhibitors of human RGS4; HEK293 M3R/RGS4 inducible, Fluo-4 calcium flux; stronger effect = higher value; triggered by carbachol at its EC20; B-score at 10 µM; 310,000 compounds, 0.45% hits;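 active = B-score, a plate-corrected calcium signal, over three deviations above library mean, with baseline fluorescence within five deviations of library mean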;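 also: RGS4 expression induced by doxycycline in cells with stable M3 receptor; B-score is computed from the integrated fluorescence ratio over baseline after carbachol; higher B-score means a larger calcium signal and so more RGS4 inhibition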
Target sequence (P49798 whole entry, looked up): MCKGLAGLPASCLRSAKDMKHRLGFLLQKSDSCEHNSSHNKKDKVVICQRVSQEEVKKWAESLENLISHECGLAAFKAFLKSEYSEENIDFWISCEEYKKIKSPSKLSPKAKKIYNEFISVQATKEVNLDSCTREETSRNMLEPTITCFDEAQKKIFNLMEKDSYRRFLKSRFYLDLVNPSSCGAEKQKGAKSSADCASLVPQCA
RGS4 activ val: RGS4 activation, validation assay | HEK293 M3R/RGS4 inducible, carbachol calcium flux Fluo4 | inhibition, % at 10 µM | 1,100 compounds, 89% hits | shares compounds with RGS4 act;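 active = inhibition above 3 SD of the buffer control wells, cut at about 41% in these data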;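 also: signal is the integrated peak-minus-minimum Fluo4 fluorescence over baseline ratio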
RGS4 act ctr: activity in cells without induced RGS4 expression | shares compounds with RGS4 act | inhibition, % at 10 µM | HEK293 M3R non-induced RGS4, Fluo4 calcium flux; after carbachol challenge at its EC90 | 1,100 compounds, 82% hits;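 active = inhibition exceeding 3 SD of buffer-only control wells, cut at about 26% in these data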;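 also: percent drop in integrated peak-minus-baseline over baseline Fluo4 ratio after carbachol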
Hits are given with their value; 0 = inactive; - = not tested or not shown. Sampled rows, rich in hits. Any-hit rate of the full collection: about 3.5%.

SMILES | MrgX1 ag | MrgX1 antagonist | MrgX1 allo act | RGS4 act | RGS4 block | RGS4 activ val | RGS4 act ctr
O=C(NCc1cccnc1)c1cc2nc(-c3ccc4c(c3)OCO4)cc(C(F)(F)F)n2n1 | 0 | 0 | 0 | 0 | 0 | - | -
Cc1ccc(NC(=O)c2ccc(S(=O)(=O)NCc3cccnc3)cc2)c(C)c1 | 0 | 0 | 0 | 0 | 0 | - | -
CN(CCOc1ccc(Cl)cc1)C(=O)c1cc(-c2ccco2)nc2ccccc12 | 0 | 0 | 0 | -8.5 | 0 | 91.0 | 66.3
OC1(C#CCCN2CCCCC2)c2ccccc2-c2ccccc21 | 0 | 0 | 0 | -8.7 | 0 | 92 | 60
S=c1[nH]nc(-c2ccc(Cl)cc2Cl)n1Cc1ccccc1 | 0 | 0 | 0 | -7.8 | 0 | 91 | 58
Cc1ccc(NC(=O)CN(C)C(=O)c2cc(-c3ccco3)nc3ccccc23)cc1 | 0 | 0 | 0 | -8.29 | 0 | 61.0 | 0
c1ccc(CNc2nc(-c3cccnc3)nc3ccccc23)cc1 | 0 | 0 | 0 | -8.4 | 0 | 84 | 37
O=C(OC1CCCCC1=O)c1cccc(S(=O)(=O)N2CCCCC2)c1 (stereo unspecified) | 0 | 0 | 0 | 0 | 0 | - | -
CC1CCN(CCCOc2ccc(OCc3ccccc3)cc2)CC1 | 0 | 0 | 0 | -10 | 0 | 92 | 78
Cc1ccc(Nc2nc(N3CCN(C)CC3)nc(N)c2[N+](=O)[O-])cc1C | 0 | 0 | 0 | 0 | 0 | - | -
CCn1c2ccccc2c2cc(/C=N/n3c(-c4cc(C)[nH]n4)n[nH]c3=S)ccc21 | 0 | 0 | 0 | -7.8 | 0 | 70 | 42
Cc1ccccc1Sc1c(C#N)c(-c2ccccc2)nn1C | 0 | 0 | 0 | -8.3 | 0 | 88 | 58
CCOC(=O)c1c(C)[nH]c(C)c1C(=O)CSc1nc2ccccc2c(=O)n1-c1ccccc1C | 0 | 0 | 0 | 0 | 0 | - | -
Cc1ccc(S(=O)(=O)c2cnc(-c3ccccc3)nc2N2CCCCC2)cc1 | 0 | 0 | 0 | 0 | 0 | - | -
CCOc1ccccc1N1CCN(CC(O)COC2CCCc3ccccc32)CC1 (stereo unspecified) | 0 | 0 | 0 | 0 | 0 | - | -
Nc1ccc2c(c1)C(=O)C(=O)c1ccccc1-2 | 0 | 0 | 0 | -8.7 | 0 | 68 | 48
O=C(Cc1ccsc1)NNC(=O)c1ccccc1O | 0 | 0 | 0 | 0 | 0 | - | -
COc1ccc(C(CNc2nc(-c3cccnc3)nc3ccccc23)N(C)C)cc1 (stereo unspecified) | 0 | 0 | 0 | -9.3 | 0 | 60 | 84
C/C(N=Nc1nc2ccccc2s1)=N\Nc1ccccc1O | 0 | 0 | 0 | 0 | 0 | - | -
CCOC(=O)C(=CNc1ccc(NC2=NCC(C)(C)S2)cc1)C(=O)OCC | 0 | 0 | 0 | -11 | 0 | 79 | 84
CC(C)(C)C1CCC2(CC1)CC(=O)c1ccccc1O2 (stereo unspecified) | 0 | 0 | 0 | 0 | 0 | - | -
CCOC(=O)c1c(NC(=O)c2cccc(N3C(=O)CCC3=O)c2)sc2c1CCN(CC)C2 | 0 | 0 | 0 | -9.8 | 0 | 90 | 44
CCCCOc1ccc(C(=O)OC2CC(C)N(C)CC2C)cc1 (stereo unspecified) | 0 | 0 | 0 | -9.5 | 0 | 91 | 86
CCCOc1cccc(C(=O)NC(=S)Nc2ccc(N3CCN(C)CC3)cc2)c1 | 0 | 0 | 0 | 0 | 0 | - | -
CC(CN1CCCCC1)OC(=O)C(C)(c1ccccc1)c1ccccc1 (stereo unspecified) | 0 | 0 | 0 | -7.9 | 0 | 90 | 54
SMILES | MrgX1 ag | MrgX1 antagonist | MrgX1 allo act | RGS4 act | RGS4 block | RGS4 activ val | RGS4 act ctr
COc1cccc(CN2CCN(C(c3ccccc3)c3ccccc3)CC2)c1O | 0 | 0 | 0 | -8.8 | 0 | 92 | 75
COC(=O)c1ccc(C(=O)OC)c(NC(=O)COC(=O)CC2CC3CCC2C3)c1 (stereo unspecified) | 0 | 0 | 0 | -9.7 | 0 | 90 | 33
CCCNC(=O)NC1C(NC(=O)NCCC)N(C)C(=O)N1C (stereo unspecified) | 0 | 0 | 0 | 0 | 0 | - | -
Oc1ccccc1Oc1ncc(Br)c(N2CCOCC2)n1 | 0 | 0 | 0 | -11 | 0 | 92 | 64
COc1ccc(C(=O)N(C)Cc2ccon2)cc1OC1CCN(C(C)C)CC1 | 0 | 0 | 0 | 0 | 0 | - | -
CC(NC(=O)c1ccccc1NC(=O)CN1CCc2ccccc2C1)c1ccccc1 (stereo unspecified) | 0 | 0 | 0 | 0 | 0 | - | -
CCc1ccc(NC(=O)CCc2nc3cccnc3n2Cc2ccc(OC)cc2)cc1 | 0 | 0 | 0 | -8 | 0 | 0 | 0
Cc1sc(NC(=O)c2c(F)cccc2F)nc1-c1ccccc1 | 0 | 0 | 0 | 0 | 0 | - | -
Cc1ccc(-c2nc3ccccn3c2NCc2ccc3c(c2)OCO3)cc1 | 0 | 0 | 0 | -9.5 | 0 | 89 | 71
Cc1ccc(SCCNS(=O)(=O)c2ccc(F)cc2)cc1 | 0 | 0 | 0 | 0 | 0 | - | -
CC(C)NCC(O)c1ccc2ccccc2c1 (stereo unspecified) | 0 | 0 | 0 | - | - | - | -
O=C(COC(=O)c1ccc2[nH]c3c(c2c1)CCCC3)Nc1ccccc1Cl | 0 | 0 | 0 | 0 | 0 | - | -
O=C(CN1C(=O)NC2(CCCc3ccccc32)C1=O)c1ccc(Br)cc1 (stereo unspecified) | 0 | 0 | 0 | 0 | 0 | - | -
O=C(COC(=O)c1cc(S(=O)(=O)N2CCOCC2)ccc1O)NCCc1ccccc1 | 0 | 0 | 0 | -9.5 | 0 | 0 | 0
Cc1ccccc1OCc1n(CC(=O)OC2CC(C)CCC2C(C)C)c2ccccc2[n+]1C (stereo unspecified) | 0 | -7.2 | 0 | -13 | 0 | 92 | 91
Cc1c(CN2CCC(n3nccc3NC(=O)C3CCOC3)CC2)[nH]c2ccccc12 (stereo unspecified) | 0 | 0 | 0 | 0 | 0 | - | -
Cc1cccc(NC(=O)C2CCN(S(=O)(=O)c3c(C)c(C)cc(C)c3C)CC2)n1 | 0 | 0 | 0 | -11 | 0 | 90 | 64
CN(C)CC#CCOC(c1ccccc1)c1ccccc1 | 0 | 0 | 0 | -8.9 | 0 | 92 | 72
O=Cc1nc(-c2ccc(Cl)cc2)n2ccccc12 | 0 | 0 | 0 | 0 | 0 | - | -
O=C(O)CN1C(=O)C(=O)N(Cc2ccc(Cl)c(Cl)c2)C1=O | 0 | 0 | 0 | 0 | 0 | - | -
Cc1noc(C)c1S(=O)(=O)N(CC(=O)NCc1ccc2c(c1)OCO2)c1ccc(C(C)C)cc1 | 0 | 0 | 0 | -8.3 | 0 | 0 | 0
COc1cccc(CNc2ncc(Br)cc2Br)c1O | 0 | 0 | 0 | 0 | 0 | - | -
CC(C)n1nc(C(=O)Nc2ccccc2N2CCOCC2)c2ccccc2c1=O | 0 | 0 | 0 | 0 | 0 | - | -
